Data on 38 sequences can be found in the array DNA melting data of Ke et al. (doi:10.1101/2024.01.08.574731).

The nature of series [1]: folding enthalpy; higher = less favourable; fluorescence melt of hairpins on a sequencing array, two-state fit. To be noted: sodium 0.088 M. An outline of the steps:
(§1)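 Two-state fits, bootstrapped, provided melting temperature and folding enthalpy from Cy3 fluorescence normalised to pre-quench Cy3 and to control constructs. Library hairpins with annealed Cy3 and quencher oligos were imaged on a sequenced MiSeq flow cell in 50 mM Na-HEPES pH 8.0, 25 mM NaCl, at 2.5 °C intervals up to 60 °C. Four replicates were combined with inverse-variance weighting. A 9.35 °C upward shift was applied to fitted temperatures to match UV melts.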

Series [2] is described as follows: melting temperature; fluorescence melt of hairpins on a sequencing array, two-state fit, raised by 9.35 °C to match UV melts. To be noted: sodium 0.088 M. Summed up:
as §1

As to GATCGCTGGTGCGATC ((((((....)))))), the folding enthalpy in series [1] was -34.2 kcal/mol. Also, the Tm in series [2] stood at 68.6 °C.
The corresponding values for GATCGCTTCTGCGATC ((((((....)))))) are -42.3 kcal/mol and 68.3 °C.
The corresponding values for GATCGCTTTCGCGATC ((((((....)))))) are -38.4 kcal/mol and 67.4 °C.
With GATCGGAAACCCGATC ((((((....)))))), the folding enthalpy in series [1] was -34.6 kcal/mol. Moreover, the Tm in series [2] worked out at 53.9 °C.
The corresponding values for GATCGGAACCCGATC ((((((...)))))) are -44 kcal/mol and 54 °C.
The corresponding values for GATCGGAACGCCGATC ((((((....)))))) are -41.2 kcal/mol and 54.7 °C.
On to GATCGGACAACCGATC ((((((....)))))), for which the folding enthalpy in series [1] was -34.7 kcal/mol. For the same sequence, the Tm in series [2] stood at 53.5 °C.
As to GATCGGACGCCGATC ((((((...)))))), the folding enthalpy in series [1] is -37.4 kcal/mol. In addition, the Tm in series [2] came out at 53.6 °C.
For GATCGGAGCACCGATC ((((((....)))))), in that order: -34.3 kcal/mol and 57.4 °C.
For GATCGGAGGCCCGATC ((((((....)))))), in that order: -34.1 kcal/mol and 56.4 °C.
The corresponding values for GATCGGAGTGCCGATC ((((((....)))))) are -30.2 kcal/mol and 57 °C.
In the case of GATCGGAGTTCCGATC ((((((....)))))), the folding enthalpy in series [1] was -37.8 kcal/mol. The Tm in series [2] was 56.7 °C.
On to GATCGGATACCCGATC ((((((....)))))), for which the folding enthalpy in series [1] was -40.3 kcal/mol. Also, the Tm in series [2] worked out at 56.6 °C.
For GATCGGATAGCCGATC ((((((....)))))), in that order: -29.6 kcal/mol and 55.4 °C.
For the sequence GATCGGATGCCCGATC ((((((....)))))), the folding enthalpy in series [1] is -27 kcal/mol. Moreover, the Tm in series [2] was 55.5 °C.
With GATCGGATTACCGATC ((((((....)))))), the folding enthalpy in series [1] was -38.7 kcal/mol. The Tm in series [2] worked out at 58.2 °C.
Turning to GATCGGCAACCGATC ((((((...)))))), the folding enthalpy in series [1] was -36.7 kcal/mol. Besides, in series [2], the Tm is 54.6 °C.
For GATCGGCCGCCGATC ((((((...)))))), the folding enthalpy in series [1] was -36.6 kcal/mol. The Tm in series [2] is 55.7 °C.
As to GATCGGCGAAAGCCCATC (((.(((....))).))), the folding enthalpy in series [1] is -11.2 kcal/mol. Besides, the Tm in series [2] came out at 36.4 °C.
Turning to GATCGGCGAACCGATC ((((((....)))))), the folding enthalpy in series [1] is -38.2 kcal/mol. Besides, the Tm in series [2] amounted to 56.2 °C.
The corresponding values for GATCGGCTGCCCGATC ((((((....)))))) are -31.2 kcal/mol and 56.2 °C.
For GATCGGCTGGCCGATC ((((((....)))))), in that order: -38.2 kcal/mol and 68.3 °C.
In the case of GATCGGGACCCCGATC ((((((....)))))), the folding enthalpy in series [1] is -39.4 kcal/mol. In addition, the Tm in series [2] was determined as 62.4 °C.
For GATCGGGCCTCCGATC ((((((....)))))), in that order: -36.6 kcal/mol and 59.7 °C.
The corresponding values for GATCGGGCTACCGATC ((((((....)))))) are -36.7 kcal/mol and 67.7 °C.
For GATCGGGGAAACCCGGTC ((.((((....)))).)), in that order: -26.8 kcal/mol and 53.8 °C.
As to GATCGGGGAACCGATC ((((((....)))))), the folding enthalpy in series [1] was -34.1 kcal/mol. In series [2], the Tm was determined as 65.3 °C.
On to GATCGGGGTACCGATC ((((((....)))))), for which, in series [1], the folding enthalpy was -34.5 kcal/mol. In addition, in series [2], the Tm turned out to be 65.7 °C.
Turning to GATCGGGTCACCGATC ((((((....)))))), the folding enthalpy in series [1] was -36.4 kcal/mol. Further, the Tm in series [2] is 67.4 °C.
For GATCGGGTCCCGATC ((((((...)))))), in that order: -46.5 kcal/mol and 56.7 °C.
As for GATCGGGTCGCCGATC ((((((....)))))), in series [1], the folding enthalpy is -7.84 kcal/mol. Moreover, in series [2], the Tm was found to be 65.3 °C.
In the case of GATCGGGTGACCGATC ((((((....)))))), the folding enthalpy in series [1] is -36.4 kcal/mol. The Tm in series [2] is 67 °C.
As for GATCGGGTGCCGATC ((((((...)))))), the folding enthalpy in series [1] was -49.1 kcal/mol. The Tm in series [2] was determined as 55.2 °C.
Turning to GATCGGGTTGCCGATC ((((((....)))))), the folding enthalpy in series [1] was -31.1 kcal/mol. Moreover, the Tm in series [2] came to 57.7 °C.
For the sequence GATCGGTAATCCGATC ((((((....)))))), the folding enthalpy in series [1] was -40.8 kcal/mol. The Tm in series [2] was found to be 57.3 °C.
The corresponding values for GATCGGTAGCCCGATC ((((((....)))))) are -30.1 kcal/mol and 56.3 °C.
The corresponding values for GATCGGTCACCGATC ((((((...)))))) are -36.2 kcal/mol and 55.8 °C.
Consider GATCGGTCTTCCGATC ((((((....)))))), for which the folding enthalpy in series [1] is -37.2 kcal/mol. In addition, in series [2], the Tm amounted to 58.9 °C.
